FN deposit inh = fibronectin deposition inhibition; AH1F fibroblasts, Alexa488-fibronectin deposition fluorescence, overnight; inhibition, % at 12.6 µM; 350,000 compounds, 0.086% hits;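 active = mean inhibition across replicates of 30% or more, regardless of how many single replicates reach that level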
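Schedule: 1 h cell adhesion before compound, then overnight fibronectin incubation; test system: AH1F fibroblast monolayer depositing Alexa488-labelled fibronectin into matrix; quantity: 10000 AH1F cells per well; probe or stimulus: fluorescent fibronectin at 24 nM final; signal: fluorescence, ex 485 nm, em 525 nm; evaluation: percent inhibition as loss of matrix-bound fibronectin fluorescence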
ARNT TACC3 PPI = ARNT/TACC3 interaction disruption; AlphaScreen His-ARNT PAS-B/GST-TACC3 binding, luminescence; TACC3 fragment carries E629A point mutation; Q9Y6A5; 390,000 compounds, 0.66% hits; AID 623870; inhibition, % at 9.99 µM;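 active = mean inhibition of replicates at least 50% and at least half of replicates each reaching 50%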
FGF22 binding = binders of recombinant human FGF22 by thermal shift. Q9HCT0. SYPRO orange fluorescence; percent of sucrose octasulfate shift, DMSO zero. activity (Tm shift, normalised), % at 9.99 µM. 340,000 compounds, 1.5% hits;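 active = mean Tm shift, scaled 0 neutral to 100 positive control, at about 1.3% or above, every replicate too, limit read from the data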
Target sequence (Q9HCT0 whole entry, looked up): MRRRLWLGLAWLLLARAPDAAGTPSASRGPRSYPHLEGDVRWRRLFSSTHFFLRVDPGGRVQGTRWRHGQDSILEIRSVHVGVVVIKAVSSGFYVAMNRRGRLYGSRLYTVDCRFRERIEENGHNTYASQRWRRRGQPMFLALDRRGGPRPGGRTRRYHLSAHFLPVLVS
SIRT5 inh = sirtuin-5 (human) deacylase inhibition; Q9NXA8; Purified SirT5, succinyl-peptide AMC, trypsin-coupled fluorescence; inhibition, % at 15 µM; 330,000 compounds, 1.1% hits; AID 652115; in the data active = inhibition above about 15%
DENV2 CPE = protects cells from dengue virus 2 cytopathic effect; DENV2-infected cells, cytopathic effect rescue, plate reader; CPE inhibition, % at 9.99 µM; 350,000 compounds, 1.7% hits; AID 651640; in the data active = CPE inhibition above about 20%, passing the limit was not always enough; tested in BHK-21 cells
Xi reactivation = reactivates the inactive X chromosome in mouse fibroblasts | XiGFP mouse fibroblasts, % GFP-positive cells imaging, 3 d; cells co-treated with 5-aza-dC sensitizer; scaled so ellipticine positive control = 100% | activation, % at 7.58 µM | 360,000 compounds, 0.055% hits;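 active = mean normalized replicate activation at least 10% and every replicate at or above 10%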
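material = 68-5-11 XiGFP fibroblast line | medium = DMEM plus 5-aza-dC sensitizer | schedule = 3 days compound exposure | benchmarks = positive control ellipticine, 6 µM final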
Hits are given with their value. Compounds with a hit are over-represented: about 3.8% of the library has one in this group of screens.

C/C(N)=C(/C#N)C(=O)CSc1nnc(NC(C)C)s1 was read as FN deposit inh inactive and ARNT TACC3 PPI inactive.
`CO[C@H]1CN(C)C(=O)c2cc(NC(=O)c3cc(C)on3)ccc2OC[C@H](C)NC[C@@H]1C` gave FN deposit inh inactive and Xi reactivation inactive.
Screening CC(N)c1csc(Nc2ccc(C(=O)NCCCO)cn2)n1 (stereo not given) returned FN deposit inh inactive, FGF22 binding inactive, SIRT5 inh inactive, DENV2 CPE 30.2 and Xi reactivation inactive.
`NCC[C@@H]1CC[C@@H](NC(=O)C2CC2)[C@H](CO)O1` gave FN deposit inh inactive, SIRT5 inh inactive, DENV2 CPE inactive and Xi reactivation inactive.
Screening CO[C@@H]1CN(C)C(=O)c2cc(NC(=O)CC(F)(F)F)ccc2OC[C@H](C)N(C(=O)C2CC2)C[C@H]1C returned FN deposit inh inactive, FGF22 binding inactive, SIRT5 inh inactive, DENV2 CPE inactive and Xi reactivation inactive.
For COCCCNc1oc(-c2ccccc2F)nc1C#N the results were FN deposit inh inactive, ARNT TACC3 PPI inactive, FGF22 binding inactive, DENV2 CPE 25 and Xi reactivation inactive.
COCCCNC(=S)N/N=C/c1ccccc1O was read as FN deposit inh inactive, ARNT TACC3 PPI 64, FGF22 binding inactive, SIRT5 inh inactive, DENV2 CPE inactive and Xi reactivation inactive.
`CO[C@@H]1CN(C)C(=O)c2cc(NC(C)=O)ccc2OC[C@@H](C)N(C(=O)Cc2cccnc2)C[C@H]1C` gave FN deposit inh inactive, ARNT TACC3 PPI inactive, FGF22 binding inactive, SIRT5 inh inactive, DENV2 CPE inactive and Xi reactivation inactive.
Screening CCCCn1c(SCC(=O)Nc2nc(C)cs2)nnc1-c1cccnc1 returned ARNT TACC3 PPI inactive, FGF22 binding inactive, SIRT5 inh 17.3 and DENV2 CPE inactive.
Screening COc1ccc(C(=O)N2CCC2(C)C(=O)O)cc1F (stereo not given) returned FN deposit inh inactive, FGF22 binding inactive, SIRT5 inh inactive, DENV2 CPE 79 and Xi reactivation inactive.
Screening C[C@@H]1CC=CC[C@@H](c2ccc(F)cc2)NC(=O)[C@H](C)N(C)C(=O)c2ccccc2O1 (mixture of isomers) returned FN deposit inh inactive and Xi reactivation inactive.
`Cc1ccc(NC(=O)CSCC(=O)N2CCN(C(=O)c3ccco3)CC2)cc1` gave FN deposit inh inactive, ARNT TACC3 PPI inactive, FGF22 binding inactive, SIRT5 inh inactive, DENV2 CPE inactive and Xi reactivation inactive.
`COc1ccc(CN2CCN(CCc3ccccc3)C(CCO)C2)cc1Cn1cncn1` (stereo not given) gave FN deposit inh inactive, FGF22 binding 44, SIRT5 inh inactive, DENV2 CPE inactive and Xi reactivation inactive.
CCC(=O)Nc1ccc2c(c1)C(=O)N(C)[C@H]1CC[C@H](CC(=O)NCCN3CCCCC3)O[C@@H]1CO2 was read as FN deposit inh inactive, ARNT TACC3 PPI inactive, FGF22 binding inactive, SIRT5 inh inactive, DENV2 CPE inactive and Xi reactivation inactive.
For CC(=O)c1cccc(S(=O)(=O)NCC(C)(C)N2CCOCC2)c1 the results were FN deposit inh inactive, ARNT TACC3 PPI inactive, FGF22 binding inactive, SIRT5 inh 16, DENV2 CPE inactive and Xi reactivation inactive.
Screening COc1cc(CNCc2cccs2)ccc1OCc1ccccc1 returned ARNT TACC3 PPI inactive, FGF22 binding inactive, SIRT5 inh inactive and DENV2 CPE inactive.
For CO[C@H]1CN(C)C(=O)c2ccc(NC(=O)CC(F)(F)F)cc2OC[C@H](C)N(C(=O)C2CCOCC2)C[C@H]1C the results were FGF22 binding inactive, SIRT5 inh inactive, DENV2 CPE 23.9 and Xi reactivation inactive.
C[C@H](CO)N1C[C@H](C)[C@H](CN(C)Cc2ccc(C(F)(F)F)cc2)Oc2ccc(NC(=O)c3ccncc3)cc2C1=O was read as ARNT TACC3 PPI inactive, FGF22 binding inactive, SIRT5 inh inactive, DENV2 CPE inactive and Xi reactivation inactive.

Screening data (PubChem BioAssay)
